What was measured:
MT4 [1] = test: Cytotoxic concentration based on the reduction of viability of mock-infected cells; assay type: functional; settings: Homo sapiens
Outline: (§1)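 Mock-infected MT-4 cells; viable cell number determined by MTT method; CC50 = concentration giving 50% reduction of viability.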

Homo sapiens [2] = species on record: Homo sapiens; test: Compound was evaluated for the inhibition of HIV-1 (HTLV-III B strain ) replication in peripheral blood lymphocytes (PBL), measured as p24 antigen reduction.
Homo sapiens [3] = species on record: Homo sapiens; test: Cytotoxic concentration based on the reduction of viability of mock-infected peripheral blood lymphocytes (PBL); assay type: functional
Outline: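 Mock-infected peripheral blood lymphocytes; viable cell number determined by MTT method; CC50 is the concentration giving 50% reduction of viability.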

MT4 [4] = test: Compound was evaluated for the inhibition of HIV-1 induced CPE (HTLV-III B strain ) replication in MT-4 cells; assay type: functional, cell-based; settings: Homo sapiens
Outline: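 HIV-1 strain HTLV-IIIB in MT-4 cells; EC50 = concentration giving 50% inhibition of virus-induced cytopathic effect; viable cells counted by MTT method.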

[5] = (§2) Selectivity index is the ratio of CC50 and EC50 in peripheral blood lymphocytes (PBL).; assay type: functional
Outline: (§3)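 HIV-1 strain HTLV-IIIB in peripheral blood lymphocytes. EC50 is 50% reduction of p24 antigen in culture supernatant. CC50 is 50% loss of viability in mock-infected cells, with viable cells counted by MTT. Index = CC50/EC50.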

[6] = Selectivity index is the ratio of CC50 and EC50 in MT-4 cells.; assay type: functional, MT4
Outline: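 MT-4 cells; selectivity index = CC50 (MTT viability of mock-infected cells) divided by EC50 (inhibition of HIV-1-induced cytopathic effect).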

MT4 [7] = test: Selectivity index is the ratio of CC50 and EC50 in MT-4 cells; assay type: functional, Homo sapiens
Outline: (§4)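 HIV-1 strain HTLV-IIIB in MT-4 cells. EC50 is 50% inhibition of virus-induced cytopathic effect. CC50 is 50% loss of viability in mock-infected cells. Viable cells were counted by the MTT method. Index = CC50/EC50.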

[8] = Selectivity index is the ratio of CC50 and EC50 MT-4 cells.; assay type: functional, MT4; outline: as §4
MT4 [9] = test: Cytotoxic concentration based on the reduction of viability of mock-infected MT-4 cells; assay type: functional; settings: Homo sapiens; outline: as §1
Homo sapiens [10] = species on record: Homo sapiens; test: as §2; assay type: functional; outline: as §3
MT4 [11] = test: Cytotoxic concentration based on the reduction of viability of mock-infected MT-4 cells.; assay type: functional; settings: Homo sapiens; outline: as §1
MT4 [12] = test: Compound was evaluated for the inhibition of HIV-2 induced CPE (LAV-2EHO strain ) replication in MT-4 cells; assay type: functional, cell-based; settings: Homo sapiens
Homo sapiens [13] = species on record: Homo sapiens; test: Cytotoxic concentration based on the reduction of viability of mock-infected peripheral blood lymphocytes (PBL).; assay type: functional
Outline: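 Mock-infected peripheral blood lymphocytes; CC50 = concentration giving 50% reduction in viability, viable cells measured by MTT method.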

MT4 [14] = test: Compound was evaluated for the inhibition of HIV-1 induced CPE (HTLV-III B strain ) replication in MT-4 cells.; assay type: functional, cell-based; settings: Homo sapiens
Outline: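 HTLV-IIIB strain of HIV-1 in MT-4 cells; activity read as inhibition of virus-induced cytopathic effect, viable cells counted by MTT method; EC50 is the 50% effective concentration.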

| SMILES | CC50 (MT4 [1]) [µM] | EC50 (MT4 [4]) [µM] | Selectivity index [6] | also measured |
| --- | --- | --- | --- | --- |
| Cc1cn([C@H]2C[C@H](N=[N+]=[N-])[C@@H](CO)O2)c(=O)[nH]c1=O [ZIDOVUDINE] | 3.2 | 0.004 | – | EC50 (Homo sapiens [2]): 0.003 µM; CC50 (Homo sapiens [3]): 83 µM; Selectivity index [5]: 27667 |
| CN(C)C(=O)Oc1nsnc1-c1ccccc1 | 183 | 23 | 8 | – |
| CCCN(C)C(=O)Oc1nsnc1-c1c(Cl)cccc1Cl | – | 0.013 | – | Selectivity index (MT4 [7]): <1; Selectivity index [8]: 10077; CC50 (MT4 [9]): 131 µM; Selectivity index (Homo sapiens [10]): 37500; CC50 (MT4 [11]): 131 µM; EC50 (MT4 [12]): > 131 µM; CC50 (Homo sapiens [13]): 150 µM |
| CC(=O)c1ccc(C)cc1NC(C(N)=O)c1c(Cl)cccc1Cl (centres undefined) [LOVIRIDE] | 137 | 0.006 | 22833 | EC50 (Homo sapiens [2]): 0.11 µM; CC50 (Homo sapiens [3]): 48 µM; Selectivity index [5]: 436 |
| Oc1nsnc1-c1c(Cl)cccc1Cl | 221 | – | <1 | EC50 (MT4 [14]): 212 µM |
| CN(C)C(=O)Oc1nsnc1-c1c(Cl)cccc1Cl | 145 | 0.24 | 604 | – |
| Cc1ccnc2c1NC(=O)c1cccnc1N2C1CC1 [NEVIRAPINE] | 290 | 0.073 | 3973 | – |
| Cc1nsnc1OC(=O)N(C)C | 535 | > 535 | <1 | – |
| CCN(C)C(=O)Oc1nsnc1-c1c(Cl)cccc1Cl | 136 | 0.039 | 3487 | – |
| CCCCCCN(C)C(=O)Oc1nsnc1-c1c(Cl)cccc1Cl | 16 | 0.1 | 160 | – |
| CCCCN(C)C(=O)Oc1nsnc1-c1c(Cl)cccc1Cl | 29 | 0.039 | 744 | – |
| CN(C)C(=O)Oc1nsnc1-c1ccccc1Cl | 161 | 0.32 | 503 | – |
| CN(C)C(=O)Oc1cnsn1 | 560 | > 560 | <1 | – |

From ChEMBL document CHEMBL1128389, “Thiadiazole derivatives: highly potent and specific HIV-1 reverse transcriptase inhibitors” (J Med Chem, 1995)
